NR2E3 ag-1 – human photoreceptor-specific nuclear receptor agonism | inhibition of corepressor binding, % at 3.98 µM | hit rate 0.35% among 360,000 | CHO-S Gal4-NCOR/VP16-NR2E3 two-hybrid, luciferase | AID 602229 | Q9Y5X4;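 active means inhibition above the mean of all tested compounds plus 3 SD, cut at about 70% in these data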;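 further: 0% = DMSO with NR2E3 transfected cells and 100% = cells lacking NR2E3 construct; higher means lower luciferase signal from less NR2E3 corepressor binding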
Target sequence (Q9Y5X4 whole entry, looked up, the tested form may be a part): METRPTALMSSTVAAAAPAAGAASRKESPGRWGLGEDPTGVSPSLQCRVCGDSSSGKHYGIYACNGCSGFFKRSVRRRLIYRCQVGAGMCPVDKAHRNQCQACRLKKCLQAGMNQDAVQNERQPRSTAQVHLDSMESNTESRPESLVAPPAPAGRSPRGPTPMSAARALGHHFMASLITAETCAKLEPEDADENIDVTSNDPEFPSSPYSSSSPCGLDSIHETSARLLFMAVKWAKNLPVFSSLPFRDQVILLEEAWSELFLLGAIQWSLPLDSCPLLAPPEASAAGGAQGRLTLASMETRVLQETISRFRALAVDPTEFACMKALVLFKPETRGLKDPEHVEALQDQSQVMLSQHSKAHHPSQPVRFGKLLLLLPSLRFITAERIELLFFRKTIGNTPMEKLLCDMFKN
COUP-TFII inh – inhibitors of human COUP-TFII (NR2F2); P24468; HEK293T NGFI-A luciferase reporter, luminescence; inhibition, % at 8.6 µM; hit rate 0.7% among 370,000; AID 686940;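 active means inhibition above a per-plate cutoff, mean inhibition of test wells between control levels plus 3 SD, cut at about 38% in these data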;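 further: cells cotransfected with COUP-TFII expression vector driving the NGFI-A reporter; 0% = median of COUP-TF2 test wells and 100% = reporter-only cells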
GalR3 antagonist – blocks the human galanin receptor 3; HEK293 GalR3-CNG cAMP membrane potential fluorescence; galR3 body fused to GalR1 C-terminus; inhibition, % at 3 µM; hit rate 0.44% among 360,000; AID 651719;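 active means inhibition above the screen-wide average plus 3 SD, cut at about 13% in these data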;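 further: forskolin and galanin both at EC90 stimulate the cells; cAMP rise reported by CNG channel membrane potential dye signal; 0% = forskolin plus galanin with DMSO and 100% = forskolin alone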
SMARCA2 act – activators of SMARCA2 function; activation, % at 9.1 µM; MG213 cells, MMTV-luciferase reporter, dexamethasone, overnight; hit rate 1% among 370,000; in the data active means activation above about 7.8%;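 further: 0% = vehicle wells and 100% = reference activator wells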
NR2E3 ag-2 – agonists of human nuclear receptor NR2E3. Q9Y5X4. GST-NR2E3/biotin-RetCOR TR-FRET, 1536-well. inhibition of corepressor binding, % at 4.78 µM. hit rate 0.12% among 320,000;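 active means percent inhibition above the cutoff of mean plus 3 SD of all tested compounds, set per screening campaign, cut at about 20% in these data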;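 further: 0% = DMSO wells and 100% = biotin wells as full block of FRET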
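Assay system: NR2E3–RetCOR corepressor complex. Quantity: 1.35 nM GST-NR2E3. Buffer or medium: pH 7.5 Tris-based buffer. Reagent: biotinylated RetCOR corepressor at 7 nM final. Schedule: 5 h at 4 °C. Detection: TR-FRET, emission read at 617 and 671 nm. Replicates: one well per compound, singlicate testing.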
SMARCA2 conf – confirmation of SMARCA2 (BRM) function activators | shares compounds with SMARCA2 act | hit rate 30% among 3,500 | activation, % at 9.1 µM | MG213 cells, MMTV-luciferase with dexamethasone, luminescence, overnight; MG213 cells expressing E1A, Rb sequestered; DMSO wells 0%, reference activator 100%;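 active means activation above its plate's cutoff, the mean activation of tested wells plus 3 SD, cut at about 7.9% in these data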
GAL4-VP16 Luc – counter-screen for SMARCA2 activators: GAL4-VP16 luciferase reporter activation; shares compounds with SMARCA2 act; HEK293 GAL4-VP16 pG5luc reporter, luciferase luminescence; scaled: DMSO wells 0%, SAHA wells 100%; activation, % at 9.1 µM; hit rate 41% among 3,500; AID 686939;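 active means activation above the solvent-only control well mean plus 3 SD, averaged across control plates, cut at about 5.2% in these data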
Numbers without * were called inactive; · = not tested or not shown. Compounds with a hit are over-represented: about 2.2% of the library has one in this group of screens.

SMILES	NR2E3 ag-1	COUP-TFII inh	GalR3 antagonist	SMARCA2 act	NR2E3 ag-2	SMARCA2 conf	GAL4-VP16 Luc
CCC1CCCCN1CC(=O)c1ccc(OC(F)F)cc1 (stereo unspecified)	6.2	4.4	-12.6	14.0*	-0.4	-3.6	1.1
ClCCN(CCCl)c1ccc(-n2cnc3c(Cl)ncnc32)cc1	-4.7	-10.3	-11.8	16.1*	·	-2.7	-0.1
O=C(NC1CN2CCC1CC2)c1ccc(Cl)cc1 (stereo unspecified)	·	12.2	-0.4	-0.9	·	·	·
CC12CC[C@H]3[C@@H](CCC4(O)C[C@H](O)CCC34/C=N/NC(=O)c3ccccc3Cl)C1(O)CCC2C1=CC(=O)OC1 (stereo partly specified)	-4.3	6.6	2.5	-2.8	-1.6	·	·
COc1ccc(N2C(=O)CC(N3CC=C(c4ccccc4)CC3)C2=O)cc1 (stereo unspecified)	-8.2	-20.1	-3.7	11.1*	0.8	-1.0	0.7
COc1cc2c3cc1Oc1cc(ccc1O)C[C@@H]1c4c(cc(OC)c(O)c4Oc4ccc(cc4)C[C@H]3N(C)CC2)CCN1C	5.5	-15.3	·	10.1*	2.8	16.2*	1.5
C=CCN1CC[C@]23c4c5ccc(O)c4OC2C(=O)CC[C@@]3(O)[C@H]1C5 (stereo partly specified)	·	-6.6	4.1	0.1	·	·	·
O=C(NC1CN2CCC1CC2)c1cc(-c2ccc(Cl)cc2)nc2ccccc12 (stereo unspecified)	·	-18.1	·	10.6*	·	2.0	1.9
C[C@H]1CN([C@@H](C)CO)C(=O)CCCn2cc(nn2)CO[C@@H]1CN(C)C(=O)Oc1cccc2ccccc12	·	-25.6	-0.4	3.0	·	·	·
COc1ccc2c(c1)NP(=S)(Oc1ccccc1)N2 (stereo unspecified)	-152.6	-36.1	-7.7	6.5	-1.9	·	·
CCOC(=O)[C@]12Cc3cc(OC)ccc3[C@H]1N(C(C)C)C(=O)c1cc(OC)ccc12	-39.8	17.7	-8.1	-1.3	·	·	·
CC(C)(C)n1nnnc1C1CN=C(c2ccccc2)c2cc(Cl)ccc2N1 (stereo unspecified)	·	1.3	·	-3.2	·	·	·
COc1ccc2c(C)c(CC(=O)N3C[C@H]4C[C@@H](C3)c3cccc(=O)n3C4)c(=O)oc2c1	8.6	-26.5	6.5	-3.4	0.3	·	·
O=c1[nH]c2ccccc2n1C1CCN(Cc2ccc(-c3[nH]c4cc5ncnc5cc4nc3-c3ccccc3)cc2)CC1	7.8	26.2	-4.0	2.3	·	·	·
CCn1c(O)c(/C=N/NC(=O)c2ccccc2)c(=O)n(CC)c1=S	7.5	-5.8	-5.5	8.1*	1.6	5.3	1.8
O=c1c2ccccc2nc(/C=C/c2ccc([N+](=O)[O-])o2)n1-c1ccc(O)cc1	21.9	-13.9	1.7	9.5*	·	-14.4	0.8
CC(C)(C)Cc1nnc(NC(=O)COc2ccc(Cl)cc2Cl)o1	·	-0.4	·	·	·	·	·
CCOC(=O)[C@]12Cc3cc4ccccc4cc3[C@H]1N(Cc1ccccc1)C(=O)c1cc(OC)ccc12	-53.4	4.3	-5.6	1.4	·	·	·
CN(C(=O)Oc1cccc2ccccc12)C1C=CCC1 (stereo unspecified)	-74.4	-20.0	-4.6	9.9*	·	4.5	4.0
CCN1CCN(Cc2nc3ccc([N+](=O)[O-])cc3c(=O)n2-c2ccccc2F)CC1	-11.9	3.9	-6.6	-2.8	3.0	·	·
Nc1ccccc1C(=O)OCC(=O)N1CCc2ccccc21	-130.9	-25.6	-5.0	8.7*	·	7.5	7.5*
Cc1ccc2c(c1)NP(=S)(Oc1ccccc1)N2 (stereo unspecified)	-139.8	-33.7	-6.6	10.3*	·	1.2	2.6
CCOC(=O)C1=C(C(=O)OCC)C2(c3ccccc3)c3ccccc3C1(C)N2C (stereo unspecified)	·	6.6	-6.3	2.1	·	·	·
Cc1cc(N2CCNC[C@H]2C)ccc1N1CCN[C@H](C)C1	·	-11.9	-1.4	-3.0	·	·	·
Cc1cc(C(=O)CS(=O)(=O)c2ccccc2)cc(C)c1OC(=O)N(C)C	-94.9	-21.7	-2.3	13.0*	-3.6	7.2	8.8*
COc1cccc(-n2c(CN3CCOCC3)nc3ccc([N+](=O)[O-])cc3c2=O)c1	-14.6	13.6	-8.6	11.0*	0.3	4.7	0.6
